In ChEMBL document CHEMBL1944580, “Synthesis of novel sulfonamide-1,2,4-triazoles, 1,3,4-thiadiazoles and 1,3,4-oxadiazoles, as potential antibacterial and antifungal agents. Biological evaluation and conformational analysis studies” (2012):
Values after ≈ are worked out from the molar mass of the structure shown.

Experiments:
Staphylococcus aureus [1] = assay: Antibacterial activity against Staphylococcus aureus ATCC 6538 after 24 hrs by micro dilution method; assay type: functional; details: ATCC 6538, 24 h
Outline: (§1)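 Microdilution MIC in 96-well plates. Bacterial suspensions adjusted in sterile saline to 1.0 × 10^5 CFU/ml, giving 1.0 × 10^4 cfu per well in LB broth. Compounds tested at up to 1 mg/ml. Plates incubated 24 h. MIC taken as the lowest concentration with no visible growth under a binocular microscope. OD at 655 nm was also read against a blank and the positive control. Streptomycin and ampicillin were the positive controls.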

Bacillus cereus [2] = assay: Antibacterial activity against Bacillus cereus clinical isolate after 24 hrs by micro dilution method; assay type: functional; outline: as §1
Micrococcus flavus [3] = assay: Antibacterial activity against Micrococcus flavus ATCC 10240 after 24 hrs by micro dilution method; assay type: functional; details: ATCC 10240, 24 h; outline: as §1
Listeria monocytogenes [4] = assay: Antibacterial activity against Listeria monocytogenes NCTC 7973 after 24 hrs by micro dilution method; assay type: functional; details: NCTC 7973, 24 h; outline: as §1
Pseudomonas aeruginosa [5] = assay: Antibacterial activity against Pseudomonas aeruginosa ATCC 27853 after 24 hrs by micro dilution method; assay type: functional; details: ATCC 27853, 24 h; outline: as §1
Enterobacter cloacae [6] = assay: Antibacterial activity against Enterobacter cloacae human isolate after 24 hrs by micro dilution method; assay type: functional; outline: as §1
Salmonella typhimurium [7] = assay: Antibacterial activity against Salmonella Typhimurium ATCC 13311 after 24 hrs by micro dilution method; assay type: functional, Salmonella enterica subsp. enterica serovar Typhimurium; details: Salmonella enterica, ATCC 13311, 24 h; outline: as §1
Escherichia coli [8] = assay: Antibacterial activity against Escherichia coli ATCC 35210 after 24 hrs by micro dilution method; assay type: functional; details: ATCC 35210, 24 h; outline: as §1
Staphylococcus aureus [9] = assay: Antibacterial activity against Staphylococcus aureus ATCC 6538 treated for 24 hrs followed by sub-cultivated for 72 hrs by micro dilution method; assay type: functional
Outline: (§2)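 2 µl from each well was serially subcultured into 100 µl fresh broth per well and incubated a further 72 h. MBC is the lowest concentration with no visible growth, taken as 99.5% killing of the original inoculum. Streptomycin and ampicillin were the positive controls.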

Bacillus cereus [10] = assay: Antibacterial activity against Bacillus cereus clinical isolate treated for 24 hrs followed by sub-cultivated for 72 hrs by micro dilution method; assay type: functional; outline: as §2
Micrococcus flavus [11] = assay: Antibacterial activity against Micrococcus flavus ATCC 10240 treated for 24 hrs followed by sub-cultivated for 72 hrs by micro dilution method; assay type: functional; outline: as §2
Listeria monocytogenes [12] = assay: Antibacterial activity against Listeria monocytogenes NCTC 7973 treated for 24 hrs followed by sub-cultivated for 72 hrs by micro dilution method; assay type: functional; outline: as §2
Pseudomonas aeruginosa [13] = assay: Antibacterial activity against Pseudomonas aeruginosa ATCC 27853 treated for 24 hrs followed by sub-cultivated for 72 hrs by micro dilution method; assay type: functional; outline: as §2
Enterobacter cloacae [14] = assay: Antibacterial activity against Enterobacter cloacae human isolate treated for 24 hrs followed by sub-cultivated for 72 hrs by micro dilution method; assay type: functional; outline: as §2
Salmonella typhimurium [15] = assay: Antibacterial activity against Salmonella Typhimurium ATCC 13311 treated for 24 hrs followed by sub-cultivated for 72 hrs by micro dilution method; assay type: functional, Salmonella enterica subsp. enterica serovar Typhimurium; details: Salmonella enterica; outline: as §2
Escherichia coli [16] = assay: Antibacterial activity against Escherichia coli ATCC 35210 treated for 24 hrs followed by sub-cultivated for 72 hrs by micro dilution method; assay type: functional; outline: as §2
Talaromyces funiculosus [17] = assay: Antifungal activity against Penicillium funiculosum ATCC 36839 after 72 hrs by serial dilution method; assay type: functional; details: ATCC 36839, 72 h
Outline: (§3)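 Modified microdilution MIC. Spores were washed from malt agar cultures with sterile 0.85% saline containing 0.1% Tween 80 and adjusted to about 1.0 × 10^5 per 100 µl well in malt broth. Compounds were dissolved in DMSO (1 mg/ml). Plates incubated 72 h at 28 °C. MIC is the lowest concentration with no visible growth under a binocular microscope. Bifonazole and ketoconazole were the references.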

Penicillium ochrochloron [18] = assay: Antifungal activity against Penicillium ochrochloron ATCC 9112 after 72 hrs by serial dilution method; assay type: functional; details: ATCC 9112, 72 h; outline: as §3
Trichoderma viride [19] = assay: Antifungal activity against Trichoderma viride IAM 5061 after 72 hrs by serial dilution method; assay type: functional; details: IAM 5061, 72 h; outline: as §3
Aspergillus fumigatus [20] = assay: Antifungal activity against Aspergillus fumigatus human isolate after 72 hrs by serial dilution method; assay type: functional; outline: as §3
Aspergillus niger [21] = assay: Antifungal activity against Aspergillus niger ATCC 6275 after 72 hrs by serial dilution method; assay type: functional; details: ATCC 6275, 72 h; outline: as §3
Aspergillus flavus [22] = assay: Antifungal activity against Aspergillus flavus ATCC 9643 after 72 hrs by serial dilution method; assay type: functional; details: ATCC 9643, 72 h; outline: as §3
Aspergillus versicolor [23] = assay: Antifungal activity against Aspergillus versicolor ATCC 11730 after 72 hrs by serial dilution method; assay type: functional; details: ATCC 11730, 72 h; outline: as §3
Fulvia fulva [24] = assay: Antifungal activity against Fulvia fulva after 72 hrs by serial dilution method; assay type: functional; outline: as §3
Talaromyces funiculosus [25] = assay: Antifungal activity against Penicillium funiculosum ATCC 36839 treated for 72 hrs followed by sub-cultivated for 5 days by serial dilution method; assay type: functional
Outline: (§4)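 MFC obtained after the 72 h, 28 °C malt-broth microdilution (spore inoculum about 1.0 × 10^5 per well, compounds from 1 mg/ml DMSO). 2 µl was serially subcultured into 100 µl broth per well and incubated a further 5 days at 28 °C. MFC is the lowest concentration with no visible growth, taken as 99.5% killing of the original inoculum.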

Penicillium ochrochloron [26] = assay: Antifungal activity against Penicillium ochrochloron ATCC 9112 treated for 72 hrs followed by sub-cultivated for 5 days by serial dilution method; assay type: functional; outline: as §4
Trichoderma viride [27] = assay: Antifungal activity against Trichoderma viride IAM 5061 treated for 72 hrs followed by sub-cultivated for 5 days by serial dilution method; assay type: functional; outline: as §4
Aspergillus fumigatus [28] = assay: Antifungal activity against Aspergillus fumigatus human isolate treated for 72 hrs followed by sub-cultivated for 5 days by serial dilution method; assay type: functional; outline: as §4
Aspergillus niger [29] = assay: Antifungal activity against Aspergillus niger ATCC 6275 treated for 72 hrs followed by sub-cultivated for 5 days by serial dilution method; assay type: functional; outline: as §4
Aspergillus flavus [30] = assay: Antifungal activity against Aspergillus flavus ATCC 9643 treated for 72 hrs followed by sub-cultivated for 5 days by serial dilution method; assay type: functional; outline: as §4
Aspergillus versicolor [31] = assay: Antifungal activity against Aspergillus versicolor ATCC 11730 treated for 72 hrs followed by sub-cultivated for 5 days by serial dilution method; assay type: functional; outline: as §4
Fulvia fulva [32] = assay: Antifungal activity against Fulvia fulva treated for 72 hrs followed by sub-cultivated for 5 days by serial dilution method; assay type: functional; outline: as §4

| MIC (Staphylococcus aureus [1]) [µM] | MIC (Bacillus cereus [2]) [µM] | MIC (Micrococcus flavus [3]) [µM] | MIC (Listeria monocytogenes [4]) [µM] | MIC (Pseudomonas aeruginosa [5]) [µM] | MIC (Enterobacter cloacae [6]) [µM] | MIC (Salmonella typhimurium [7]) [µM] | MIC (Escherichia coli [8]) [µM] | MIC (Talaromyces funiculosus [17]) [µM] | MIC (Penicillium ochrochloron [18]) [µM] | MIC (Trichoderma viride [19]) [µM] | MIC (Aspergillus fumigatus [20]) [µM] | Structure (SMILES) | MBC (Staphylococcus aureus [9]) [µM] | MBC (Bacillus cereus [10]) [µM] | MBC (Micrococcus flavus [11]) [µM] | MBC (Listeria monocytogenes [12]) [µM] | MBC (Pseudomonas aeruginosa [13]) [µM] | MBC (Enterobacter cloacae [14]) [µM] | MBC (Salmonella typhimurium [15]) [µM] | MBC (Escherichia coli [16]) [µM] | also measured |
| --- | --- | --- | --- | --- | --- | --- | --- | --- | --- | --- | --- | --- | --- | --- | --- | --- | --- | --- | --- | --- | --- |
| 140 (≈ 51.9 µg/mL) | 140 (≈ 51.9 µg/mL) | 270 (≈ 100 µg/mL) | 270 (≈ 100 µg/mL) | 270 (≈ 100 µg/mL) | 670 (≈ 248 µg/mL) | 140 (≈ 51.9 µg/mL) | 140 (≈ 51.9 µg/mL) | 140 (≈ 51.9 µg/mL) | 140 (≈ 51.9 µg/mL) | 30 (≈ 11.1 µg/mL) | 270 (≈ 100 µg/mL) | CCNc1nnc(Cc2cc(OC)c(OC)cc2S(=O)(=O)N(C)C)o1 | 270 (≈ 100 µg/mL) | 270 (≈ 100 µg/mL) | 540 (≈ 200 µg/mL) | 540 (≈ 200 µg/mL) | 540 (≈ 200 µg/mL) | 670 (≈ 248 µg/mL) | 270 (≈ 100 µg/mL) | 270 (≈ 100 µg/mL) | MIC (Aspergillus niger [21]): 140 µM (≈ 51.9 µg/mL); MIC (Aspergillus flavus [22]): 140 µM (≈ 51.9 µg/mL); MIC (Aspergillus versicolor [23]): 140 µM (≈ 51.9 µg/mL); MIC (Fulvia fulva [24]): 270 µM (≈ 100 µg/mL); MFC (Talaromyces funiculosus [25]): 270 µM (≈ 100 µg/mL); MFC (Penicillium ochrochloron [26]): 270 µM (≈ 100 µg/mL); MFC (Trichoderma viride [27]): 30 µM (≈ 11.1 µg/mL); MFC (Aspergillus fumigatus [28]): 270 µM (≈ 100 µg/mL); MFC (Aspergillus niger [29]): 140 µM (≈ 51.9 µg/mL); MFC (Aspergillus flavus [30]): 400 µM (≈ 148 µg/mL); MFC (Aspergillus versicolor [31]): 400 µM (≈ 148 µg/mL); MFC (Fulvia fulva [32]): 270 µM (≈ 100 µg/mL) |
| 260 (≈ 100 µg/mL) | 260 (≈ 100 µg/mL) | 130 (≈ 50 µg/mL) | 130 (≈ 50 µg/mL) | 260 (≈ 100 µg/mL) | 630 (≈ 242 µg/mL) | 130 (≈ 50 µg/mL) | 630 (≈ 242 µg/mL) | 260 (≈ 100 µg/mL) | 130 (≈ 50 µg/mL) | 70 (≈ 26.9 µg/mL) | 130 (≈ 50 µg/mL) | CCCNc1nnc(Cc2cc(OC)c(OC)cc2S(=O)(=O)N(C)C)o1 | 260 (≈ 100 µg/mL) | 260 (≈ 100 µg/mL) | 260 (≈ 100 µg/mL) | 260 (≈ 100 µg/mL) | 260 (≈ 100 µg/mL) | 750 (≈ 288 µg/mL) | 260 (≈ 100 µg/mL) | 630 (≈ 242 µg/mL) | MIC (Aspergillus niger [21]): 130 µM (≈ 50 µg/mL); MIC (Aspergillus flavus [22]): 130 µM (≈ 50 µg/mL); MIC (Aspergillus versicolor [23]): 260 µM (≈ 100 µg/mL); MIC (Fulvia fulva [24]): 130 µM (≈ 50 µg/mL); MFC (Talaromyces funiculosus [25]): 780 µM (≈ 300 µg/mL); MFC (Penicillium ochrochloron [26]): 260 µM (≈ 100 µg/mL); MFC (Trichoderma viride [27]): 130 µM (≈ 50 µg/mL); MFC (Aspergillus fumigatus [28]): 260 µM (≈ 100 µg/mL); MFC (Aspergillus niger [29]): 390 µM (≈ 150 µg/mL); MFC (Aspergillus flavus [30]): 390 µM (≈ 150 µg/mL); MFC (Aspergillus versicolor [31]): 390 µM (≈ 150 µg/mL); MFC (Fulvia fulva [32]): 260 µM (≈ 100 µg/mL) |
